ChEMBL document CHEMBL1124704, “Synthesis and immunosuppressive activity of some side-chain variants of mycophenolic acid” (J Med Chem, 1990)
Values joined by “and” are separate entries in the source; they are usually repeats but may differ in a detail not shown here. Equal values may be shown once.

Columns and labels:
[1] = molecular target: Inosine-5'-monophosphate dehydrogenase 1 (Homo sapiens, UniProt P20839); experiment: In vitro inhibition of inosine Inosine-5'-monophosphate dehydrogenase
Inosine-5'-monophosphate dehydrogenase 1, sequence (P20839 whole entry): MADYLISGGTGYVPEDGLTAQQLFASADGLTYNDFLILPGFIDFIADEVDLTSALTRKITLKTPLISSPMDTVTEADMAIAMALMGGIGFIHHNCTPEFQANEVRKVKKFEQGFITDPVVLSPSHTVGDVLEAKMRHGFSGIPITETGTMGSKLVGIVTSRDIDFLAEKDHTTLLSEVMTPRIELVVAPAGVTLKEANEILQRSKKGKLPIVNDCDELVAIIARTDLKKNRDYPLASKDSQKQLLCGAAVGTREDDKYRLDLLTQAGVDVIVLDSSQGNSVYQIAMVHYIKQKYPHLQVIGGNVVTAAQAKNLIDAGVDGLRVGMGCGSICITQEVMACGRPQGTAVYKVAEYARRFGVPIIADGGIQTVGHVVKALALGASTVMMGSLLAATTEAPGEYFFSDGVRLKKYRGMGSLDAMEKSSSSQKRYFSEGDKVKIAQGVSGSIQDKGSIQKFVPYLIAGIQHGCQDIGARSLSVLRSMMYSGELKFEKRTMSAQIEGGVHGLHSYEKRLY
Outline: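 IMPD came from a MOLT-4 cell lysate: five freeze-thaw cycles, then the high-speed (ca. 31000g) supernatant was kept. Assay in 50 mM potassium phosphate pH 7.4 with 10 μM [¹⁴C]IMP, 0.3 mM NAD, 0.1 M KCl and 1 mM EDTA, 25 min at 37 °C. Stopped with HClO₄; IMP/XMP quantified by anion-exchange HPLC with radioflow detection. Five concentrations, 0.02–5.0 μg/mL; IC₅₀ determined graphically.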

Mus musculus [2] = experiment: (§1) In vivo antibody response to sheep red blood cells(SRBC) by plaques per million after 25 mg/kg oral administration in mice.; assay type: functional
[3] = In vitro inhibition of human lymphocyte proliferation in response to phytohemagglutininin (PHA) was determined; assay type: functional
Mus musculus [4] = experiment: In vivo antibody response to sheep red blood cells(SRBC) by plaque-forming cells in the spleen (PFC/spleen) after 25 mg/kg oral administration in mice.; assay type: functional
[5] = In vitro inhibition of human lymphocyte proliferation in response to pokeweed mitogen(PWM) was determined; assay type: functional
Mus musculus [6] = experiment: as §1; assay type: functional; remark: listed apart in the source
Mus musculus [7] = experiment: In vivo inhibition of plaque-forming cells in the spleen (PFC/spleen) after 25 mg/kg oral administration in mice.; assay type: functional
Mus musculus [8] = experiment: In vivo inhibition of plaques per million after 25 mg/kg oral administration in mice.; assay type: functional
[9] = In vitro inhibition of human lymphocyte proliferation in response to staphylococcus protein A(SPA) was determined; assay type: functional
Mus musculus [10] = experiment: In vivo for antibody response to sheep red blood cells(SRBC) by plaque-forming cells in the spleen (PFC/spleen) after 25 mg/kg oral administration in mice.; assay type: functional
Mus musculus [11] = experiment: The compound was tested in vivo for inhibition of plaque-forming cells in the spleen (PFC/spleen) after 50 mg/kg oral administration in mice; assay type: functional
Mus musculus [12] = experiment: In vivo total no of plaques in spleen was determined after 100 mg/kg oral administration in mice.; assay type: functional
Mus musculus [13] = experiment: In vivo antibody response to sheep red blood cells by plaque-forming cells in the spleen (PFC/spleen) after 25 mg/kg oral administration in mice.; assay type: functional
Mus musculus [14] = experiment: The compound was tested in vivo for inhibition of plaques per million after 50 mg/kg oral administration in mice.; assay type: functional
Mus musculus [15] = experiment: In vivo antibody response to sheep red blood cells(SRBC) by plaque-forming cells in the spleen (PFC/spleen) after 40 mg/kg oral administration in mice.; assay type: functional
Mus musculus [16] = experiment: The compound was tested in vivo for inhibition of plaques per million after 100 mg/kg oral administration in mice.; assay type: functional
Mus musculus [17] = experiment: In vivo antibody response to sheep red blood cells(SRBC) by plaque-forming cells in the spleen (PFC/spleen) after 100 mg/kg oral administration in mice.; assay type: functional
Mus musculus [18] = experiment: In vivo inhibition of plaque-forming cells in the spleen (PFC/spleen) after 100 mg/kg oral administration in mice.; assay type: functional
Mus musculus [19] = experiment: In vivo antibody response to sheep red blood cells(SRBC) by plaque-forming cells in the spleen (PFC/spleen) after 50 mg/kg oral administration in mice.; assay type: functional
Mus musculus [20] = experiment: In vivo inhibition of plaque-forming cells in the spleen (PFC/spleen) after 40 mg/kg oral administration in mice.; assay type: functional
Mus musculus [21] = experiment: The compound was tested in vivo for inhibition of plaques per million after 40 mg/kg oral administration in mice.; assay type: functional
Mus musculus [22] = experiment: In vivo total no of plaques in spleen was determined after 25 mg/kg oral administration in mice.; assay type: functional
Mus musculus [23] = experiment: The compound was tested in vivo for inhibition of plaques per million after 25 mg/kg oral administration in mice.; assay type: functional
Mus musculus [24] = experiment: In vivo total no of plaques in spleen was determined after 50 mg/kg oral administration in mice.; assay type: functional

SMILES	IC50 [1] [µM]	IC50 [3] [µM]	IC50 [5] [µM]	IC50 [9] [µM]	further results
COc1c(C)c2c(c(O)c1C/C=C(\C)CCC(=O)O)C(=O)OC2 [MYCOPHENOLIC ACID]	0.02	0.06	0.02	0.06	PPM (Mus musculus [2]): 308 PPM; PFC/spleen (Mus musculus [4]): 45333; PPM (Mus musculus [6]): 264; Inhibition (Mus musculus [7]; 25 mg/kg): 69% and 46%; Inhibition (Mus musculus [8]): 65% and 44%; PFC/spleen (Mus musculus [10]): 36027
COc1c(C)c2c(c(O)c1CCCCCCC(=O)O)C(=O)OC2	1.8	> 10	> 10	> 10	–
COc1c(C)c2c(c(O)c1CCCCCC(=O)O)C(=O)OC2	0.94	2.5	4.3	1.6	–
COc1c(C)c2c(c(O)c1CC=C=C(C)CCC(=O)O)C(=O)OC2	1.2	0.35	0.35	0.15	inhibition in vivo at 50 mg/kg (Mus musculus [11]): -33%; PPM (Mus musculus [12]): 114; PFC/spleen (Mus musculus [13]): 96583; inhibition in vivo at 50 mg/kg (Mus musculus [14]): -20%; PFC/spleen (Mus musculus [15]): 99333; inhibition in vivo at 100 mg/kg (Mus musculus [16]): 79%; PFC/spleen (Mus musculus [17]): 17000; inhibition in vivo at 100 mg/kg (Mus musculus [18]): 80%; PFC/spleen (Mus musculus [19]): 112416; inhibition in vivo at 25 mg/kg (Mus musculus [7]; Mus musculus, Spleen, po): 18%; inhibition in vivo at 40 mg/kg (Mus musculus [20]): 15%; inhibition in vivo at 40 mg/kg (Mus musculus [21]): 22%; PPM (Mus musculus [22]): 630 and 583; inhibition in vivo at 25 mg/kg (Mus musculus [23]): 16%; PPM (Mus musculus [24]): 657
COc1c(C)c2c(c(O)c1CC1C(F)(F)C1(C)CCC(=O)O)C(=O)OC2 (stereo unspecified)	2.6	3.1	2.8	10	–
COc1c(C)c2c(c(O)c1CSCCC(=O)O)C(=O)OC2	10.9	> 10	> 10	> 10	–
COc1c(C)c2c(c(O)c1CC#CCCCC(=O)O)C(=O)OC2	2.5	6	6	> 10	–
COc1c(C)c2c(c(O)c1CSCCCC(=O)O)C(=O)OC2	22.7	> 10	> 10	> 10	–
COc1c(C)c2c(c(O)c1C/C=C/CCCC(=O)O)C(=O)OC2	–	> 10	> 10	> 10	–
COc1c(C)c2c(c(O)c1CC#CCCC(=O)O)C(=O)OC2	2.6	4.8	2.4	7.5	–
COc1c(C)c2c(c(O)c1CC1CC1(C)CCC(=O)O)C(=O)OC2 (stereo unspecified)	1.1	3.8	1.7	4.3	–
COc1c(C)c2c(c(O)c1CC1C(Br)(Br)C1(C)CCC(=O)O)C(=O)OC2 (stereo unspecified)	3.1	4.4	> 10	> 10	–
COc1c(C)c2c(c(O)c1C/C=C/CCC(=O)O)C(=O)OC2	–	4.8	4.8	4.8	–
